Measurements from different studies.
Compare with care: the assays were run in different laboratories.
Target: Mitogen-activated protein kinase 14 (MAPK14, Homo sapiens, UniProt Q16539)

CN1CCN(C(=O)c2ccc(NC(=O)Nc3ccc(N(C)c4ccnc(Nc5ccc(CS(C)(=O)=O)cc5)n4)cc3)cc2)CC1
remaining binding (binding; competition with immobilised ligand; 1 µM): 83%

C#Cc1cnc(Nc2ccnc(CO)c2)nc1Nc1ccccc1S(C)(=O)=NC#N (stereo not drawn)
remaining signal (cell-free assay; 1 µM): 91%

CC#CC(=O)N1CCC[C@H]1c1nc(-c2ccc(C(=O)Nc3ccccn3)cc2)c2c(N)nccn12
inhibition (enzyme activity; inhibitor; 1 µM): 0%

COc1ccc2[nH]c3c4[nH]c5ccc(OC)cc5c4c4c(c3c2c1)C(=O)NC4=O
remaining binding (binding; competition with immobilised ligand; 1 µM): 87%

N#Cc1ccc(NC(=O)Nc2ccccc2)cc1
remaining binding (cell-free assay; competition with immobilised ligand; 25 µM): 79%

COc1ccc2oc(-c3ccc4nc(N)oc4c3)c/c(=N\c3ccccc3NC(=O)CCN)c2c1
remaining binding (binding; 1 µM): 109%

C1=C/COCc2cc(ccc2OCCN2CCCC2)Nc2nccc(n2)-c2cccc(c2)COC/1
remaining signal (cell-free assay; 0.1 µM): 89%

C=CC(=O)N1CCC([C@@H]2CCNc3c(C(N)=O)c(-c4ccc(Oc5ccccc5)cc4)nn32)CC1
inhibition (enzyme activity; inhibitor; 1 µM): 1%

CCCCC(=O)Nc1ccc(-c2ccc3ncn(CCC)c(=O)c3c2)cn1
remaining binding (binding; competition with immobilised ligand; 0.5 µM): 88%
